In ChEMBL document CHEMBL1155452, “Oncocin (VDKPPYLPRPRPPRRIYNR-NH2): a novel antibacterial peptide optimized against gram-negative human pathogens” (J Med Chem, 2010):

Tests used:
Escherichia coli = test: Antibacterial activity against Escherichia coli BL21 AI after 20 hrs by broth microdilution assay; type: functional
In short: (§1)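 Nutrient-broth overnight cultures diluted in 1% TSB; E. coli BL21AI 7.5 × 10^5 cells/well, M. luteus ATCC 10240 2 × 10^6 cells/well. Peptides serially 2-fold diluted in 1% TSB from 128 to typically 0.5 μg/mL. Incubation at 37 °C; A595 read after 20 ± 2 h. MIC is the lowest concentration with absorbance not above medium only. Triplicate.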

Micrococcus luteus = test: Antibacterial activity against Micrococcus luteus ATCC 10240 after 20 hrs by broth microdilution assay; type: functional; details: ATCC 10240, 20 h; in short: as §1

Row | MIC (Escherichia coli) | MIC (Micrococcus luteus) | Substance
1 | 8 µg/mL | 16 µg/mL | H-VDKPPYLPRPRPPRRIYNNR-OH
2 | 16 µg/mL | 16 µg/mL | H-VDKPPYLPRPKPPRRIYNNR-OH
